Screens as filed in PubChem BioAssay.
hiPSC survival: increases survival of single human iPS cells; hiPSC single-cell survival, ATPlite luminescence; 100% = ROCK inhibitor wells, 0% = DMSO; survival enhancement, % at 20 µM; 360,000 compounds, 0.044% hits; AID 602274; in the data active = survival enhancement above about 18%;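 also: cells exposed to compounds for 16 hours before the ATP read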
SENP1 FRET inh: SENP1 (human) catalytic domain inhibition | 360,000 compounds, 0.21% hits | inhibition, % at 10 µM | Q9P0U3 | recombinant SENP1 catalytic domain, CyPet-SUMO1-YPet FRET cleavage;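 active = inhibition at least 30% at 10 µM, raw YFP signal under a set limit, fluorescence ratio 0.5 to 1.5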;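 also: 0% = enzyme with DMSO and 100% = no enzyme wells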
Target sequence (Q9P0U3 419-644 limits assumed): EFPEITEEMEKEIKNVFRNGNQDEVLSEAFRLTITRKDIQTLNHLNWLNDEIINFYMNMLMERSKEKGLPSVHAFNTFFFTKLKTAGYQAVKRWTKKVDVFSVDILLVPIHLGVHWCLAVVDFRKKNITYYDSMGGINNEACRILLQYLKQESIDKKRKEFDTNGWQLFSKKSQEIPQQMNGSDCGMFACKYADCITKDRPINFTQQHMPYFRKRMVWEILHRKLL
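Test system: hSENP1 catalytic domain, recombinant; Amount: 20 pM final SENP1 enzyme; Medium: Tris pH 8 buffer plus EDTA, NaCl, BME, BSA, NP40, catalase; Schedule: 50 min enzyme reaction, room temperature, light-protected; Technique: FRET fluorescence in CFP and YFP emission channels; Controls: no-enzyme wells low, DMSO-plus-enzyme wells high control.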
Arr AP2 block: inhibitors of human beta-arrestin and AP2 interaction; AID 504490; 340,000 compounds, 0.31% hits; inhibition, % at 10 µM; FITC-arrestin peptide / GST-AP2 beads, flow cytometry; AP2 beta2 appendage carries R879A mutation;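 active = inhibition above a set limit, near 3 SD of compounds lacking own fluorescence, cut at about 54% in these data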;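 also: plate controls were DMSO wells for no effect and 5 µM unlabelled arrestin peptide for full effect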
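System: GST-AP2 R879A glutathione beads | Also added: FITC-arrestin peptide, 50 nM | Times: 12 min plus 1 h, RT | Signal: Bead flow cytometry, FITC channel | Buffer or medium: PBS with 0.05% Tween 20 and 0.1% BSA | Read-out basis: Percent drop in bead-associated FITC signal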
NR3A LBD binder: NR3A (human) ligand-binding domain modulation; Tm shift relative to glycine control, % at 25 µM; 340,000 compounds, 2.5% hits; NR3A LBD differential scanning fluorimetry, Tm shift; 0% = protein alone, 100% = glycine-bound protein;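 active = melting temperature shift of at least 10% of the positive control shift, at one fixed dose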
FAS TE block: blocks the thioesterase domain of human fatty acid synthase; P49327; recombinant FAS-TE, OMFH fluorogenic substrate, fluorescence endpoint; inhibition, % at 15 µM; 360,000 compounds, 0.67% hits; AID 602261;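 active = compounds whose normalised, plate-corrected inhibition of enzyme fluorescence in the single-dose primary screen is 50% or more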;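 also: 0% = DMSO with enzyme and 100% = substrate without enzyme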
Cardio protect: modulators protecting cardiomyocytes from myocardial damage; H9c2 cardiomyocytes, H2O2 injury protection, ATPLite, 2 h; protection from H2O2 cell death, % at 20 µM; 360,000 compounds, 0.63% hits;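 active = compounds giving at least 50% protection of heart cells from peroxide-induced death in the single-dose screen, raw or plate-pattern-corrected value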;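 also: 0% = DMSO wells with peroxide and 100% = DMSO wells without peroxide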
Numbers without * were called inactive; nt = not tested or not shown; ! = repeats disagree. Sampled rows, rich in hits. Any-hit rate of the full collection: about 4%.

SMILES	hiPSC survival	SENP1 FRET inh	Arr AP2 block	NR3A LBD binder	FAS TE block	Cardio protect
Cc1cc(NC(=O)CN2C(=O)NC(CC(C)C)C2=O)ccc1Br (stereo not drawn)	0	-2	10	29*	7	-6
O=C(NCC1CCN(Cc2ccccc2)CC1)[C@H]1O[C@@H](n2ccc(=O)[nH]c2=O)[C@H](O)[C@@H]1O	0	2	nt	nt	-12	nt
CCOC(=O)N1CCN(C(=O)c2ccc(OCC)c(OCC)c2)CC1	2	0	-1	10*	-5	-6
O=C(COc1ccc(Cl)cc1)Nc1ccc(NC(=O)c2ccco2)cc1	0	-2	3	17*	-2	-4
COC(=O)c1cccc(NC(=O)Nc2ccc(Cl)c(Cl)c2)c1	1	0	-5	43*	35	-18
O=C(Nc1ccccn1)C(c1ccccc1)c1ccccc1	15	1	nt	nt	0	9
Cc1c(C(=O)NCC2COc3ccccc3O2)oc2ccc(S(=O)(=O)N3CC(C)CC(C)C3)cc12 (stereo not drawn)	1	2	-4	-1	38	6
O=C(NCC(O)c1nc2ccccc2[nH]1)c1cc([N+](=O)[O-])ccc1F (stereo not drawn)	1	1	nt	nt	3	2
CCOc1ccc(N2C(=O)Nc3ccc(Br)cc3C2(O)C(=O)NC(C)C)cc1 (stereo not drawn)	0	-1	13	12*	-3	7
COc1ccc(CCC(N)=O)cc1OC	3	3	14	-5	-8	4
COc1ccc(/C=C/C(=O)c2ccc(O)cc2)cc1	-3	2	-7	11*	-5	-11
CCOC(=O)[C@]12CCCC=C1N(CCc1ccc(OC)c(OC)c1)C(=O)[C@H](CC(=O)NCCc1ccccc1OC)C2	nt	0	nt	nt	nt	nt
COc1ccc(/C=N/Nc2nc3ccccc3o2)cc1O	-4	2	-3	-4	-3	-30
CSCCC(C(=O)Nc1c(C)cccc1C)n1c(-c2cnc(C)cn2)nc2ccccc21 (stereo not drawn)	nt	1	nt	nt	nt	nt
O=C(Cn1c(O)c(/C=C2\C=Nc3ccccc32)sc1=O)N1CCOCC1	3	-51	-14	-2	-11	-8
COc1ccc(Cn2nnnc2C(c2ccccc2)N2CCN(C3CCCC3)CC2)cc1 (stereo not drawn)	-5	1	22	-4	-4	4
Cn1c(Nc2ccccc2)nc2ccccc21	-1	-1	2	12*	-3	-2
CSc1ccc(NC(=O)CSc2nc3[nH]c(=O)cc(O)c3s2)cc1	1	-23	-2	14*	6	2
O=C(NCC[C@@H]1CC[C@@H](NC(=O)c2cnccn2)[C@@H](CO)O1)c1ccc2c(c1)OCO2	nt	2	nt	nt	nt	nt
C=CC(C)(C)c1c(O)c(CC=C(C)C)c(O)c2c(=O)c3ccc(O)c(O)c3oc12	-2	-14	1	33*	20	-12
COc1ccc(NC(=O)CSc2nnc(C3CCCCC3)n2N)c(OC)c1	0	3	15	-2	-6	1
COc1ccc(-c2nn3c(-c4ccco4)nnc3s2)cc1OC	-1	-2	7	0	-2	77*
Cc1nc(N)sc1-c1csc(Nc2ccc(Cl)cn2)n1	-2	-33	19	6	3	5
CC(C)Nc1nc(NCc2ccccc2)c2sccc2n1	-1	2	nt	nt	1	-19
Oc1ccc(Cl)cc1C=Nc1ccccc1Br	4	-15	-3	4	-19	48
Clc1cccc(N/N=C/c2ccncc2)c1	2	2	9	20*	5	-8
